The record followed here is BindingDB's records for doi:10.1021/jm0110439 (Ghent University, 2002).

Molecules are shown by their SMILES.

This assay concerns the target T1, Adenosine receptor A1 (Rattus norvegicus, UniProt P25099).
T1 sequence (P25099 whole entry): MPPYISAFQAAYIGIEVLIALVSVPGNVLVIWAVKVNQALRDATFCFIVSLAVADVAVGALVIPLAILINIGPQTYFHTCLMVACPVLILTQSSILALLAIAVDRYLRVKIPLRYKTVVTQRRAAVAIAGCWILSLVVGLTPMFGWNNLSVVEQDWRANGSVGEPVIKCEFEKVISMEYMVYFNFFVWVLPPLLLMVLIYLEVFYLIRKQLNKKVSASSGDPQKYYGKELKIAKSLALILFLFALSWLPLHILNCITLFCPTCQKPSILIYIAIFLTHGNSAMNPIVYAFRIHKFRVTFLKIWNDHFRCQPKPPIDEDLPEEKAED
The assay is described as follows: GTP-induced shift at rat Adenosine A1 receptor (A1AR). Summed up:
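GTP shift taken from these two Ki values. Done only for compounds giving >50% radioligand displacement at 10⁻⁶ M. At least three independent experiments in duplicate.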
In the case of `Cn1cnc2c(NC3CCCC3)ncnc21`, the GTP shift was 0.94.
`C[C@H]1O[C@@H](n2cnc3c(NC4CCCC4)ncnc32)[C@H](O)[C@H]1NC(=O)C1(c2ccccc2)CCCCC1` [1-Phenyl-cyclohexanecarboxylic acid [5-(6-cyclopentylamino-purin-9-yl)-4-hydroxy-2-methyl-tetrahydro-furan-3-yl]-amide]: the GTP shift was 0.74.
For `C[C@H]1O[C@@H](n2cnc3c(NC4CCCC4)ncnc32)[C@H](O)[C@H]1NC(=O)C1(c2ccccc2)CCCC1` [1-Phenyl-cyclopentanecarboxylic acid [5-(6-cyclopentylamino-purin-9-yl)-4-hydroxy-2-methyl-tetrahydro-furan-3-yl]-amide], the GTP shift amounted to 0.84.
Then `C[C@H]1O[C@@H](n2cnc3c(NC4CCCC4)ncnc32)[C@H](O)[C@H]1O` [2-(6-Cyclopentylamino-purin-9-yl)-5-methyl-tetrahydro-furan-3,4-diol], with 6.4.
`C[C@H]1O[C@@H](n2cnc3c(NC4CCCC4)ncnc32)[C@H](O)[C@H]1NC(=O)C1CCCC[C@H]1C(=O)c1cccs1` (some centres undefined) [2-(Thiophene-2-carbonyl)-cyclohexanecarboxylic acid [5-(6-cyclopentylamino-purin-9-yl)-4-hydroxy-2-methyl-tetrahydro-furan-3-yl]-amide]: the GTP shift amounted to 0.72.
Then `O=C(N[C@@H]1[C@@H](O)[C@H](n2cnc3c(NC4CCCC4)ncnc32)O[C@@H]1CO)c1ccc(F)c(Cl)c1` [3-Chloro-N-[5-(6-cyclopentylamino-purin-9-yl)-4-hydroxy-2-hydroxymethyl-tetrahydro-furan-3-yl]-4-fluoro-benzamide], with 0.7.
On to `Cc1ccc(C(=O)N[C@@H]2[C@@H](O)[C@H](n3cnc4c(NC5CCCC5)ncnc43)O[C@@H]2CO)cc1C` [N-[5-(6-Cyclopentylamino-purin-9-yl)-4-hydroxy-2-hydroxymethyl-tetrahydro-furan-3-yl]-3,4-dimethyl-benzamide], for which the GTP shift came out at 0.73.
As for `O=C(CCCc1cccs1)N[C@@H]1[C@@H](O)[C@H](n2cnc3c(NC4CCCC4)ncnc32)O[C@@H]1CO` [N-[5-(6-Cyclopentylamino-purin-9-yl)-4-hydroxy-2-hydroxymethyl-tetrahydro-furan-3-yl]-4-thiophen-2-yl-butyramide], the GTP shift is 0.69.
For `C[C@H]1O[C@@H](n2cnc3c(NC4CCCC4)ncnc32)[C@H](O)[C@H]1NC(=O)CCCc1cccs1` [N-[5-(6-Cyclopentylamino-purin-9-yl)-4-hydroxy-2-methyl-tetrahydro-furan-3-yl]-4-thiophen-2-yl-butyramide] the value was 0.7.
